Measurements published in ChEMBL document CHEMBL4196141, “Improved Antibacterial Activity of the Marine Peptide N6 against Intracellular Salmonella Typhimurium by Conjugating with the Cell-Penetrating Peptide Tat11 via a Cleavable Linker” (J Med Chem, 2018).
Values after ≈ are worked out from the molar mass of the structure shown. Active and inactive are the calls of the source. No cut-off for these calls is given here.

Legend:
Salmonella typhimurium [1] = assay: Bactericidal activity against 2 hrs-gentamicin pre-exposed Salmonella typhimurium ATCC 14028 assessed as reduction colony forming units at 50 uM incubated for 10 hrs relative to marine peptide N6; type: functional, Salmonella enterica subsp. enterica serovar Typhimurium; parameters: scale not given: the % may be the effect or the level left
Procedure, shortened: (§1)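 Macrophage protection assay. RAW264.7 cells (5 × 10^4/well, 24 h) were infected with S. Typhimurium ATCC14028 at MOI 10 for 1 h in DMEM/10% FBS, exposed to 100 µg/mL gentamicin for 2 h at 37 °C, and PBS-washed. Peptides in DMEM/10% FBS were added for 10 h. Cells were lysed with 0.1% Triton X-100 and CFU plated; log10 CFU reduction versus untreated cells. Three replicates; two independent experiments; one-way ANOVA with Tukey.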

Salmonella typhimurium [2] = assay: Antibacterial activity against Salmonella typhimurium ATCC 14028 incubated for 16 to 18 hrs at pH 7.2 by broth microdilution method; type: functional, Salmonella enterica subsp. enterica serovar Typhimurium; conditions: Salmonella enterica
Procedure, shortened: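 Broth microdilution in MH broth. S. Typhimurium ATCC14028 was grown overnight at 37 °C to semi-log phase, pelleted, and diluted to OD600 0.01; final inoculum was 5 × 10^5 CFU/mL. Plates were incubated 16–18 h at 37 °C. MIC is the lowest peptide concentration with no visible growth. Data are in duplicate from at least two independent experiments.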

Salmonella typhimurium [3] = assay: Bactericidal activity against 2 hrs-gentamicin pre-exposed Salmonella typhimurium ATCC 14028 assessed as reduction colony forming units at 50 uM incubated for 10 hrs; type: functional, Salmonella enterica subsp. enterica serovar Typhimurium; procedure, shortened: as §1
Salmonella typhimurium [4] = assay: Antibacterial activity against Salmonella typhimurium ATCC 14028 using 1 hr cathepsin B pre-treated compound at pH 5 incubated for 16 to 18 hrs at by broth microdilution method; type: functional, Salmonella enterica subsp. enterica serovar Typhimurium; conditions: Salmonella enterica
Procedure, shortened: (§2)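 Cathepsin B (bovine spleen, 10 µg/mL) was added for 1 h at 37 °C, and the reaction was stopped with 9 volumes of MHB. MIC was then run by broth microdilution (5 × 10^5 CFU/mL, 16–18 h, 37 °C) in medium adjusted to pH 5.0.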

Salmonella typhimurium [5] = assay: Antibacterial activity against Salmonella typhimurium ATCC 14028 infected in ICR mouse model of peritonitis assessed as reduction colony forming units in kidney at 1 to 2 umol/kg, ip dosed at 2 hrs post infection and measured after 10 hrs post dose relative to marine peptide N6; type: functional, Salmonella enterica subsp. enterica serovar Typhimurium; parameters: scale not given: the % may be the effect or the level left
Procedure, shortened: (§3)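 Female ICR mice, six weeks old (six per group), were infected ip with S. Typhimurium ATCC14028 (5 × 10^5 CFU, 0.5 mL). Peptide was given ip at 1, 1.5 or 2 µmol/kg 2 h post-infection. Mice were killed 10 h after treatment, and kidneys and spleens were homogenized in sterile PBS for CFU counts of translocated bacteria. PBS-treated mice served as negative control, ciprofloxacin-treated mice as positive.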

[6] = Cytotoxicity in mouse RAW264.7 assessed as cell survival at 100 uM incubated for 8 hrs by MTT assay; type: cell-based; conditions: RAW264.7 cells, read-out: Survival
Procedure, shortened: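 RAW264.7 cells seeded at 2.5 × 10^4 cells/well, cultured 24 h, then exposed for 8 h to 2-fold dilutions from 100 to 0.625 µM. MTT at 5 mg/mL added for 4 h, formazan dissolved in DMSO, absorbance read at 570 nm. Untreated cells served as control. Samples run in triplicate.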

Salmonella typhimurium [7] = assay: Antibacterial activity against Salmonella typhimurium ATCC 14028 infected in ICR mouse model of peritonitis assessed as mouse survival at 1 umol/kg, ip dosed at 0.5 and 8 hrs post infection and measured daily for 7 days
Salmonella typhimurium [8] = assay: Bactericidal activity against 2 hrs-gentamicin pre-exposed Salmonella typhimurium ATCC 14028 assessed as reduction colony forming units at 20 uM incubated for 10 hrs; type: functional, Salmonella enterica subsp. enterica serovar Typhimurium; procedure, shortened: as §1
Salmonella typhimurium [9] = assay: Antibacterial activity against Salmonella typhimurium ATCC 14028 infected in ICR mouse model of peritonitis assessed as mouse survival at 1.5 umol/kg, ip dosed at 0.5 and 8 hrs post infection and measured daily for 7 days
Salmonella typhimurium [10] = assay: Antibacterial activity against Salmonella typhimurium ATCC 14028 using 1 hr cathepsin B pre-treated compound followed by incubation for 16 to 18 hrs at pH 5 by broth microdilution method; type: functional, Salmonella enterica subsp. enterica serovar Typhimurium; conditions: Salmonella enterica; procedure, shortened: as §2
Salmonella typhimurium [11] = assay: Antibacterial activity against Salmonella typhimurium ATCC 14028 infected in ICR mouse model of peritonitis assessed as reduction colony forming units in spleen at 1 to 2 umol/kg, ip dosed at 2 hrs post infection and measured after 10 hrs post dose relative to marine peptide N6; type: functional, Salmonella enterica subsp. enterica serovar Typhimurium; parameters: scale not given: the % may be the effect or the level left; procedure, shortened: as §3
Salmonella typhimurium [12] = assay: Antibacterial activity against Salmonella typhimurium ATCC 14028 assessed as time duration for reduction in growth using cathepsin B pre-treated compound at 1 to 2 MIC incubated for 1 to 24 hrs by time kill assay; type: functional, Salmonella enterica subsp. enterica serovar Typhimurium
Procedure, shortened: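 Time-kill of cathepsin B-pretreated peptide (1 h, 37 °C, pH 5 buffer). Mid-log S. Typhimurium at 10^5 CFU/mL was exposed to 1× and 2× MIC at 37 °C with shaking at 250 rpm. Samples were taken every 2 h, serially diluted and plate-counted. N6 and ciprofloxacin served as controls.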

[13] = Induction of hemolysis in mouse RBC at 100 uM incubated for 1 hrs at 37 degC; type: cell-based, Erythrocyte; conditions: red blood cells (erythrocytes), read-out: Activity
Procedure, shortened: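 Fresh mouse erythrocytes were washed three times in 0.9% NaCl, and an 8% suspension was incubated with peptide (2-fold dilutions, 100 to 0.3125 µM) for 1 h at 37 °C. Released hemoglobin was read at 540 nm. 1% Triton X-100 defined 100% lysis; polymyxin served as positive control and NaCl as negative.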

Salmonella typhimurium [14] = assay: Antibacterial activity against Salmonella typhimurium ATCC 14028 infected in ICR mouse model of peritonitis assessed as reduction colony forming units in intracellular fluids at 1 umol/kg, ip dosed at 2 hrs post infection and measured after 10 hrs post dose; type: functional, Salmonella enterica subsp. enterica serovar Typhimurium
Procedure, shortened: (§4)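 Six-week-old female ICR mice (six per group) received ip S. Typhimurium ATCC14028 (5 × 10^5 CFU, 0.5 mL). Peptide was given ip 2 h post-infection and mice were killed 10 h after treatment. Peritoneum was lavaged with 5 mL ice-cold PBS and total CFU counted. For intracellular CFU, pelleted cells were treated with 100 µg/mL gentamicin for 1 h at 37 °C, washed, lysed and plated. PBS served as negative control, ciprofloxacin as positive.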

Salmonella typhimurium [15] = assay: Bactericidal activity against 2 hrs-gentamicin pre-exposed Salmonella typhimurium ATCC 14028 assessed as reduction colony forming units at 20 uM incubated for 10 hrs relative to marine peptide N6; type: functional, Salmonella enterica subsp. enterica serovar Typhimurium; parameters: scale not given: the % may be the effect or the level left; procedure, shortened: as §1
Salmonella typhimurium [16] = assay: Antibacterial activity against Salmonella typhimurium ATCC 14028 infected in ICR mouse model of peritonitis assessed as reduction colony forming units in total peritoneal fluids at 1 umol/kg, ip dosed at 2 hrs post infection and measured after 10 hrs post dose; type: functional, Salmonella enterica subsp. enterica serovar Typhimurium; procedure, shortened: as §4
Salmonella typhimurium [17] = assay: Bactericidal activity against 2 hrs-gentamicin pre-exposed Salmonella typhimurium ATCC 14028 assessed as reduction colony forming units at 10 uM measured within 9 hrs; type: functional, organism-based; conditions: Salmonella enterica subsp. enterica serovar Typhimurium
Procedure, shortened: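 RAW264.7 cells in DMEM/10% FBS were infected with S. Typhimurium ATCC14028 at MOI 10 for 1 h, then given 100 µg/mL gentamicin for 2 h at 37 °C and washed. Cells were treated with 10 µM agent for 1, 3, 6, 9 and 12 h, lysed with 0.1% Triton X-100, and surviving intracellular bacteria were serially diluted and plated for CFU.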

Compound	Activity (Salmonella typhimurium [1])	MIC (Salmonella typhimurium [2])	Activity (Salmonella typhimurium [3])	MIC (Salmonella typhimurium [4])	Activity (Salmonella typhimurium [5])	viability at 8 h, 100 µM [6]	Activity (Salmonella typhimurium [7])	Activity (Salmonella typhimurium [8])	Activity (Salmonella typhimurium [9])	MIC (Salmonella typhimurium [10])	Activity (Salmonella typhimurium [11])	Time (Salmonella typhimurium [12])	hemolysis at 1 h, 100 µM [13]	Activity (Salmonella typhimurium [14])	Activity (Salmonella typhimurium [15])	Activity (Salmonella typhimurium [16])	Activity (Salmonella typhimurium [17])
CC(C)[C@H](NC(=O)CCCCCN1C(=O)CC(SC[C@H](N)C(=O)N[C@@H](Cc2ccc(O)cc2)C(=O)NCC(=O)N[C@@H](CCCNC(=N)N)C(=O)N[C@@H](CCCCN)C(=O)N[C@@H](CCCCN)C(=O)N[C@@H](CCCNC(=N)N)C(=O)N[C@@H](CCCNC(=N)N)C(=O)N[C@@H](CCC(N)=O)C(=O)N[C@@H](CCCNC(=N)N)C(=O)N[C@@H](CCCNC(=N)N)C(=O)N[C@@H](CCCNC(=N)N)C(=O)O)C1=O)C(=O)N[C@@H](CCCNC(N)=O)C(=O)Nc1ccc(COC(=O)NCC(=O)N[C@@H](Cc2ccccc2)C(=O)N[C@@H](C)C(=O)N[C@@H](Cc2c[nH]c3ccccc23)C(=O)N[C@@H](CC(N)=O)C(=O)N[C@H](C(=O)N[C@H]2CSSC[C@@H](C(=O)N[C@@H](Cc3cnc[nH]3)C(=O)N[C@@H](CCCNC(=N)N)C(=O)N[C@@H](CCCNC(=N)N)C(=O)N[C@@H](C)C(=O)N[C@@H](CC(N)=O)C(N)=O)NC(=O)[C@H](C(C)C)NC(=O)[C@H](CCCNC(=N)N)NC(=O)[C@H](C(C)C)NC(=O)CNC(=O)[C@H](CC(N)=O)NC(=O)[C@H](CCCNC(=N)N)NC(=O)[C@H](Cc3ccc(O)cc3)NC(=O)[C@H](C(C)C)NC2=O)C(C)C)cc1 (stereo partly drawn)	98.6%	13.6 µM (≈ 64.4 µg/mL)	3.29 log10CFU	1.7 µM (≈ 8.05 µg/mL)	241%	64.3%	83.3%	2.54 log10CFU	100%	3.4 µM (≈ 16.1 µg/mL)	241%	<=2 hr	4.6%	2.04 log10CFU	98.9%	3.46 log10CFU	Active
O=C(O)c1cn(C2CC2)c2cc(N3CCNCC3)c(F)cc2c1=O [CIPROFLOXACIN]	–	–	–	–	–	–	100%	–	–	–	–	–	–	–	–	–	–
